From ChEMBL document CHEMBL2311453, “Tetrahydropyrroloquinolinone type dual inhibitors of aromatase/aldosterone synthase as a novel strategy for breast cancer patients with elevated cardiovascular risks” (J Med Chem, 2013)

Each compound was assayed against T1, Aromatase (Homo sapiens, UniProt P11511) (assay: Inhibition of human CYP19 using [1beta-3H]androstenedione as substrate by 3H2O method).
T1 sequence (P11511 whole entry): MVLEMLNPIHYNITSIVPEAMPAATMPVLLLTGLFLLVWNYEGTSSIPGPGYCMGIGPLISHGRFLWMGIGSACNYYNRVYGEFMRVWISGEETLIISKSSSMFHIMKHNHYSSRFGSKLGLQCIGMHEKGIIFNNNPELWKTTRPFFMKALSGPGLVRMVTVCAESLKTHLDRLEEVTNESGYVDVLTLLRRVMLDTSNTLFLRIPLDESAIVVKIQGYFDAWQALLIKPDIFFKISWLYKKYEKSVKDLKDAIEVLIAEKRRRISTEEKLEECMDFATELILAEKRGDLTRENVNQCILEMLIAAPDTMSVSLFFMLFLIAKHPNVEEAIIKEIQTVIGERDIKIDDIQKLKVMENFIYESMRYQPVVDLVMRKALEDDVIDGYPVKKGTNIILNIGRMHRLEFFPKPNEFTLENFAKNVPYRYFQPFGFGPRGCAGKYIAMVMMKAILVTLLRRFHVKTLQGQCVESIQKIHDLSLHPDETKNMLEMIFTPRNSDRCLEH

Row | Compound | IC50 [nM]
1 | COc1ccc(C(c2ccncc2)c2cc3c4c(c2)CCN4C(=O)CC3)cc1 (single isomer, unassigned; (+)) [listing 1 of 2 here] | 273
2 | CC(c1ccncc1)c1cc2c3c(c1)CCN3C(=O)CC2 (configuration not stated) | 1500
3 | O=C1CCc2cc(C(c3ccncc3)c3cc(C(F)(F)F)cc(C(F)(F)F)c3)cc3c2N1CC3 (configuration not stated) | 246
4 | Cc1cccc(C(c2cccnc2)c2cc3c4c(c2)CCN4C(=O)CC3)c1 (configuration not stated) | > 5000
5 | CC(C)C(c1ccncc1)c1cc2c3c(c1)CCN3C(=O)CC2 (configuration not stated) | 889
6 | O=C1CCc2cc(C(c3ccccc3)c3ccncc3)cc3c2N1CC3 (configuration not stated) | 880
7 | O=C1CCc2cc(C(c3ccncc3)c3cccc(F)c3)cc3c2N1CC3 (configuration not stated) | 74
8 | O=C1CCc2cc(C(c3ccc(F)cc3)c3cccnc3)cc3c2N1CC3 (configuration not stated) | 140
9 | O=C1CCc2cc(C(c3ccccc3)c3cccnc3)cc3c2N1CC3 (configuration not stated) | 2130
10 | COc1ccc(C(c2ccncc2)c2cc3c4c(c2)CCN4C(=O)CC3)cc1 (single isomer, unassigned; (-)) [listing 1 of 2 here] | 92
11 | O=C1CCc2cc(C(c3cccnc3)c3cccc(Cl)c3)cc3c2N1CC3 (configuration not stated) | 1350
12 | COc1ccccc1C(c1cccnc1)c1cc2c3c(c1)CCN3C(=O)CC2 (configuration not stated) | 3660
13 | O=C1CCc2cc(C(O)c3cccnc3)cc3c2N1CC3 (configuration not stated) | > 5000
14 | O=C1CCc2cc(C(c3ccncc3)C3CCCCC3)cc3c2N1CC3 (configuration not stated) | 74

What follows are compounds tested against T2, Cytochrome P450 11B2, mitochondrial (Homo sapiens, UniProt P19099) (assay: Inhibition of human CYP11B2 expressed in hamster V79MZh cells using [1,2-3H]-11-deoxy-corticosterone as substrate).
T2 sequence (P19099 whole entry): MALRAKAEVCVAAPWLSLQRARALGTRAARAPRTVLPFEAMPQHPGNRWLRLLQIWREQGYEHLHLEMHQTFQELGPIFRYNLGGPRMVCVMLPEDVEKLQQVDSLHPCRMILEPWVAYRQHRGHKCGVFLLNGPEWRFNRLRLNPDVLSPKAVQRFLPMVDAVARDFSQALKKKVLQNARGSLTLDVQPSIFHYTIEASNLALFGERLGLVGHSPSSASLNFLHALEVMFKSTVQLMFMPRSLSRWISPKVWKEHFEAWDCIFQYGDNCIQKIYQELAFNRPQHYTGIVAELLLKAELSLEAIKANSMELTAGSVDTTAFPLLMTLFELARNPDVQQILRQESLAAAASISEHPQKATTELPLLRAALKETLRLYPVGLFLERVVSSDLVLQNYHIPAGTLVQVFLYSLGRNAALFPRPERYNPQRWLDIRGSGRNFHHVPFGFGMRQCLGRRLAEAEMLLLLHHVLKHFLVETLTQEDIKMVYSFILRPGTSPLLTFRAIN
Type: cell-based
Summary of the method: (§1)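 V79MZh hamster fibroblasts stably expressing human CYP11B1 or CYP11B2, incubated with [1,2-³H]-11-deoxycorticosterone (100 nM) and inhibitor at varying concentrations. IC50 taken as mean of at least three experiments (relative SD under 25%).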

Row | Compound | IC50 [nM]
15 | COc1ccc(C(c2ccncc2)c2cc3c4c(c2)CCN4C(=O)CC3)cc1 (single isomer, unassigned; (+)) [listing 1 of 2 here] | 46
16 | CC(c1ccncc1)c1cc2c3c(c1)CCN3C(=O)CC2 (configuration not stated) | 74
17 | O=C1CCc2cc(C(c3ccncc3)c3cc(C(F)(F)F)cc(C(F)(F)F)c3)cc3c2N1CC3 (configuration not stated) | 1580
18 | Cc1cccc(C(c2cccnc2)c2cc3c4c(c2)CCN4C(=O)CC3)c1 (configuration not stated) | > 5000
19 | CC(C)C(c1ccncc1)c1cc2c3c(c1)CCN3C(=O)CC2 (configuration not stated) | 750
20 | O=C1CCc2cc(C(c3ccccc3)c3ccncc3)cc3c2N1CC3 (configuration not stated) | 390
21 | O=C1CCc2cc(C(c3ccncc3)c3cccc(F)c3)cc3c2N1CC3 (configuration not stated) | 88
22 | O=C1CCc2cc(C(c3ccc(F)cc3)c3cccnc3)cc3c2N1CC3 (configuration not stated) | 587
23 | O=C1CCc2cc(C(c3ccccc3)c3cccnc3)cc3c2N1CC3 (configuration not stated) | 132
24 | COc1ccc(C(c2ccncc2)c2cc3c4c(c2)CCN4C(=O)CC3)cc1 (single isomer, unassigned; (-)) [listing 1 of 2 here] | 74
25 | O=C1CCc2cc(C(c3cccnc3)c3cccc(Cl)c3)cc3c2N1CC3 (configuration not stated) | > 5000
26 | COc1ccccc1C(c1cccnc1)c1cc2c3c(c1)CCN3C(=O)CC2 (configuration not stated) | > 5000
27 | O=C1CCc2cc(C(O)c3cccnc3)cc3c2N1CC3 (configuration not stated) | > 5000
28 | O=C1CCc2cc(C(c3ccncc3)C3CCCCC3)cc3c2N1CC3 (configuration not stated) | 1290

These compounds were tested on V79MZh (assay: Selectivity factor, ratio of IC50 for human CYP11B1 to IC50 for human CYP11B2 expressed in hamster V79MZh cells).
Type: cell-based
Summary of the method: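 SF calculated as IC50(CYP11B1)/IC50(CYP11B2). Both IC50s come from V79MZh hamster fibroblasts expressing the human enzyme, with [1,2-³H]-11-deoxycorticosterone at 100 nM as substrate.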

Row | Compound | Ratio IC50
29 | CC(c1ccncc1)c1cc2c3c(c1)CCN3C(=O)CC2 (configuration not stated) | 1.9
30 | O=C1CCc2cc(C(c3ccncc3)c3cc(C(F)(F)F)cc(C(F)(F)F)c3)cc3c2N1CC3 (configuration not stated) | > 3
31 | COc1ccc(C(c2ccncc2)c2cc3c4c(c2)CCN4C(=O)CC3)cc1 (stereo in doubt; 3k) | 16
32 | Cc1cccc(C(c2cccnc2)c2cc3c4c(c2)CCN4C(=O)CC3)c1 (configuration not stated) | < 0.2
33 | CC(C)C(c1ccncc1)c1cc2c3c(c1)CCN3C(=O)CC2 (configuration not stated) | 1.9
34 | O=C1CCc2cc(C(c3ccccc3)c3ccncc3)cc3c2N1CC3 (configuration not stated) | 14
35 | COc1ccc(C(c2ccncc2)c2cc3c4c(c2)CCN4C(=O)CC3)cc1 (single isomer, unassigned; (-)) [listing 2 of 2 here] | 6.9
36 | O=C1CCc2cc(C(c3ccncc3)c3cccc(F)c3)cc3c2N1CC3 (configuration not stated) | 6
37 | O=C1CCc2cc(C(c3ccc(F)cc3)c3cccnc3)cc3c2N1CC3 (configuration not stated) | 0.1
38 | O=C1CCc2cc(C(c3ccccc3)c3cccnc3)cc3c2N1CC3 (configuration not stated) | 0.5
39 | O=C1CCc2cc(C(c3cccnc3)c3cccc(Cl)c3)cc3c2N1CC3 (configuration not stated) | < 0.1
40 | COc1ccccc1C(c1cccnc1)c1cc2c3c(c1)CCN3C(=O)CC2 (configuration not stated) | < 0.3
41 | COc1ccc(C(c2ccncc2)c2cc3c4c(c2)CCN4C(=O)CC3)cc1 (single isomer, unassigned; (+)) [listing 2 of 2 here] | 37
42 | O=C1CCc2cc(C(O)c3cccnc3)cc3c2N1CC3 (configuration not stated) | < 0.1
43 | O=C1CCc2cc(C(c3ccncc3)C3CCCCC3)cc3c2N1CC3 (configuration not stated) | > 4

The compounds below were run against T3, Cytochrome P450 11B1, mitochondrial (Homo sapiens, UniProt P15538) (assay: Inhibition of human CYP11B1 expressed in hamster V79MZh cells using [1,2-3H]-11-deoxy-corticosterone as substrate).
T3 sequence (P15538 whole entry): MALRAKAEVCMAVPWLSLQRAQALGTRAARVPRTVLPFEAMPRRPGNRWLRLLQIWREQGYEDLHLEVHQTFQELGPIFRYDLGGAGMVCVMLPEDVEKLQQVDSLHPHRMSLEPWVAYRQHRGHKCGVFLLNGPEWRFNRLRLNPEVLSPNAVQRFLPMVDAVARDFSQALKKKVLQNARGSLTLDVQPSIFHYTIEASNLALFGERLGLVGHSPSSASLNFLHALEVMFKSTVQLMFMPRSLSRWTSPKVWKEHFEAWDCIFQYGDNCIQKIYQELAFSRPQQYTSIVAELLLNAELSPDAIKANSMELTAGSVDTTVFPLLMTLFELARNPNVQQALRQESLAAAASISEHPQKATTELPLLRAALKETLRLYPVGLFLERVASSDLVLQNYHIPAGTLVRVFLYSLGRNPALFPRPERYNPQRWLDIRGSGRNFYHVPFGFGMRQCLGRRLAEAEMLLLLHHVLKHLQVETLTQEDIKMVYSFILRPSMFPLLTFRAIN
Type: cell-based
Summary of the method: as §1

Row | Compound | IC50 [nM]
44 | COc1ccc(C(c2ccncc2)c2cc3c4c(c2)CCN4C(=O)CC3)cc1 (single isomer, unassigned; (+)) [listing 1 of 2 here] | 1690
45 | CC(c1ccncc1)c1cc2c3c(c1)CCN3C(=O)CC2 (configuration not stated) | 140
46 | O=C1CCc2cc(C(c3ccncc3)c3cc(C(F)(F)F)cc(C(F)(F)F)c3)cc3c2N1CC3 (configuration not stated) | > 5000
47 | Cc1cccc(C(c2cccnc2)c2cc3c4c(c2)CCN4C(=O)CC3)c1 (configuration not stated) | 1220
48 | CC(C)C(c1ccncc1)c1cc2c3c(c1)CCN3C(=O)CC2 (configuration not stated) | 1420
49 | O=C1CCc2cc(C(c3ccccc3)c3ccncc3)cc3c2N1CC3 (configuration not stated) | 5400
50 | O=C1CCc2cc(C(c3ccncc3)c3cccc(F)c3)cc3c2N1CC3 (configuration not stated) | 532
51 | O=C1CCc2cc(C(c3ccc(F)cc3)c3cccnc3)cc3c2N1CC3 (configuration not stated) | 78
52 | O=C1CCc2cc(C(c3ccccc3)c3cccnc3)cc3c2N1CC3 (configuration not stated) | 68
53 | COc1ccc(C(c2ccncc2)c2cc3c4c(c2)CCN4C(=O)CC3)cc1 (single isomer, unassigned; (-)) [listing 1 of 2 here] | 511
54 | O=C1CCc2cc(C(c3cccnc3)c3cccc(Cl)c3)cc3c2N1CC3 (configuration not stated) | 36
55 | COc1ccccc1C(c1cccnc1)c1cc2c3c(c1)CCN3C(=O)CC2 (configuration not stated) | 2270
56 | O=C1CCc2cc(C(O)c3cccnc3)cc3c2N1CC3 (configuration not stated) | 750
57 | O=C1CCc2cc(C(c3ccncc3)C3CCCCC3)cc3c2N1CC3 (configuration not stated) | > 5000
